The source made the active and inactive calls. The calls are words filed in the database; no cut-off is given here.
Key:
HCT-116 [1] = assay: Cell cycle arrest in human HCT116 cells assessed as accumulation at G1 phase at 0.5 uM after 24 hrs by flow cytometry (reference value: 53.98%); assay type: functional
HCT-116 [2] = assay: Induction of apoptosis in human HCT116 cells assessed as early apoptotic cells at 1 uM after 24 hrs by annexin V/propidium iodide staining-based flow cytometry (reference value: 2.83%); assay type: functional
Method in brief: (§1)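 HCT116 cells treated with compound or DMSO for 24 or 48 h, trypsinized, washed twice in PBS and dual-stained with annexin-V and PI. Analysed by flow cytometry: early apoptotic cells scored as annexin-V+/PI−, late apoptotic cells as annexin-V+/PI+.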

HepG2 [3] = assay: Induction of apoptosis in human HepG2 cells assessed as early apoptotic cells at 1 uM after 48 hrs by annexin V/propidium iodide staining-based flow cytometry (reference value: 0.87%); assay type: functional
HepG2 [4] = assay: Induction of apoptosis in human HepG2 cells assessed as early apoptotic cells at 0.2 uM after 48 hrs by annexin V/propidium iodide staining-based flow cytometry (reference value: 0.87%); assay type: functional
Tubulin (Homo sapiens) = Tubulin (Homo sapiens) (UniProt P68371+Q9H4B7+P0DPH7+P68366+Q13509+Q71U36+P04350+Q3ZCM7+P07437+P68363+Q9BQE3+Q6PEY2+Q13885+Q9BVA1+Q9BUF5); assay: Binding affinity to tubulin in human HepG2 cells at 5 uM after 4 hrs by EBI competition assay; assay type: cell-based
Method in brief: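 HepG2 cells seeded at 500,000 cells/well, allowed to adhere, then treated with compound for 4 h. EBI added at 100 µM for 1.5 h. Cell extracts (about 20 µg protein) run on 10% SDS-PAGE, blotted to PVDF, probed with anti-β-tubulin, detected by ECL with GAPDH as loading control. Read-out is loss of the faster-migrating β-tubulin–EBI adduct band.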

SK-OV-3 = assay: Antitumor activity against human SKOV3 cells xenografted in Balb/c athymic nude mouse assessed as tumor growth inhibition at 20 mg/kg, ip administered daily after 42 days; assay type: functional; conditions: SK-OV-3, ip, 1008 h, read-out: TGI
Method in brief: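 Female Balb/C athymic nude mice, 5-6 weeks old, bearing s.c. right-flank SK-OV-3 xenografts implanted in HBSS. At about 100 mm3, groups of 6 given vehicle, 5-FU 10 mg/kg or compound 20 mg/kg i.p. daily. Tumors measured every 2 days (π/6 × L × W²); inhibition = (1 − treated/control tumor weight) × 100%.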

Mus musculus [5] = assay: Toxicity in Balb/c athymic nude mouse xenografted with human SKOV3 cells assessed as change in feeding and animal behavior at 20 to 50 mg/kg, ip administered daily; assay type: organism-based, SK-OV-3; conditions: in vivo
HCT-116 [6] = assay: Cell cycle arrest in human HCT116 cells assessed as accumulation at G2/M phase at 0.2 uM after 24 hrs by flow cytometry (reference value: 20.36%); assay type: functional
HepG2 [7] = assay: Cell cycle arrest in human HepG2 cells assessed as accumulation at S phase at 0.2 uM after 24 hrs by flow cytometry (reference value: 23.97%); assay type: functional
HUVEC = assay: Antivascular activity against HUVEC assessed as inhibition of tube formation after 8 hrs by Matrigel assay; assay type: functional, cell-based; conditions: Homo sapiens
Method in brief: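 Wells of prechilled plates coated with Matrigel and solidified 45 min at 37 °C. HUVECs (1 × 10^4) in EBM-2 containing compound (125-500 nM) seeded onto the gel and incubated 8 h at 37 °C. Capillary networks photographed at 100×; tubule numbers and line lengths counted manually.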

HepG2 [8] = assay: Induction of apoptosis in human HepG2 cells assessed as early apoptotic cells at 0.5 uM after 48 hrs by annexin V/propidium iodide staining-based flow cytometry (reference value: 0.87%); assay type: functional
HCT-116 [9] = assay: Induction of apoptosis in human HCT116 cells assessed as viable cells at 0.5 uM after 24 hrs by annexin V/propidium iodide staining-based flow cytometry (reference value: 92%); assay type: functional; conditions: HCT-116, 24 h, read-out: Activity
Mus musculus [10] = assay: Toxicity in Balb/c athymic nude mouse xenografted with human SKOV3 cells assessed as loss in body weight at 20 to 50 mg/kg, ip administered daily; assay type: organism-based, SK-OV-3; conditions: in vivo
Method in brief: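 Female Balb/C athymic nude mice, 5-6 weeks old, carrying s.c. right-flank SK-OV-3 xenografts started from cells in HBSS. At about 100 mm3, groups of 6 received vehicle, 5-FU 10 mg/kg, or test agent i.p. daily. Body weight was measured every two days.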

HepG2 [11] = assay: Induction of apoptosis in human HepG2 cells assessed as viable cells at 0.2 uM after 24 hrs by annexin V/propidium iodide staining-based flow cytometry (reference value: 89.8%); assay type: functional; conditions: HepG2, 24 h, read-out: Activity
NCI-H1975 = assay: Resistance ratio, ratio of IC50 for human gefitinib-resistant NCI-H1975 cells to IC50 for human HCC827 cells; assay type: functional
HCT-116 [12] = assay: Cell cycle arrest in human HCT116 cells assessed as accumulation at G2/M phase at 1 uM after 24 hrs by flow cytometry (reference value: 20.36%); assay type: functional
HCT-116 [13] = assay: Antitumor activity against human HCT116 cells xenografted in ip dosed Balb/c athymic nude mouse assessed as tumor growth inhibition administered daily; assay type: functional, organism-based
Method in brief: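 Female Balb/C athymic nude mice, 5-6 weeks old, implanted s.c. in the right flank with HCT116 cells in 100 µL HBSS. Tumor volume (π/6 × L × W²) and body weight measured every 2 days. Inhibition = (1 − treated/control tumor weight) × 100%.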

HepG2 [14] = assay: Induction of apoptosis in human HepG2 cells assessed as necrotic cells at 0.2 uM after 48 hrs by annexin V/propidium iodide staining-based flow cytometry (reference value: 1.59%); assay type: functional
HCT-116 [15] = assay: Induction of apoptosis in human HCT116 cells assessed as late apoptotic cells at 0.5 uM after 48 hrs by annexin V/propidium iodide staining-based flow cytometry (reference value: 1.71%); assay type: functional
HCT-116 [16] = assay: Induction of apoptosis in human HCT116 cells assessed as early apoptotic cells at 0.2 uM after 48 hrs by annexin V/propidium iodide staining-based flow cytometry (reference value: 2.83%); assay type: functional; method in brief: as §1
HepG2 [17] = assay: Induction of apoptosis in human HepG2 cells assessed as late apoptotic cells at 1 uM after 48 hrs by annexin V/propidium iodide staining-based flow cytometry (reference value: 3.74%); assay type: functional
Mus musculus [18] = assay: Toxicity in Balb/c athymic nude mouse xenografted with human HCT116 cells assessed as loss in body weight at 20 to 50 mg/kg, ip administered daily; assay type: organism-based, HCT-116; conditions: in vivo
Method in brief: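 Female Balb/C athymic nude mice, 5-6 weeks old, implanted s.c. in the right flank with cells in HBSS. Once tumours reached about 100 mm3, mice were randomized (6 per group) to vehicle, 5-FU 10 mg/kg, or test agent 20 or 50 mg/kg i.p. daily. Body weight was recorded every two days.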

HepG2 [19] = assay: Induction of apoptosis in human HepG2 cells assessed as early apoptotic cells at 1 uM after 24 hrs by annexin V/propidium iodide staining-based flow cytometry (reference value: 0.87%); assay type: functional

## CCOc1ccc(-c2nc(N)sc2-c2cc(OC)c(OC)c(OC)c2)cc1
HCT-116 [1]
  Activity: 11.45%
HCT-116 [2]
  Activity: 17.6%
HepG2 [3]
  Activity: 74%
HepG2 [4]
  Activity: 66.6%
Tubulin (Homo sapiens)
  Activity: inactive
SK-OV-3
  inhibition in vivo at 20 mg/kg: 49.6%
Mus musculus [5]
  Activity: Non-toxic
HCT-116 [6]
  Activity: 48.79%
HepG2 [7]
  Activity: 29.88%
HUVEC
  Activity: Dose-dependent effect
HepG2 [8]
  Activity: 65.3%
HCT-116 [9]
  viability at 0.5 µM: 74.5%
Mus musculus [10]
  Activity: Toxic
HepG2 [11]
  viability at 0.2 µM: 81.8%
NCI-H1975
  Ratio IC50: 2.24
HCT-116 [12]
  Activity: 9.22%
HCT-116 [13]
  Activity: Dose-dependent effect
HepG2 [14]
  Activity: 0.79%
HCT-116 [15]
  Activity: 26.2%
HCT-116 [16]
  Activity: 40.2%
HepG2 [17]
  Activity: 2.67%
Mus musculus [18]
  Activity: Toxic
HepG2 [19]
  Activity: 25.4%
